Calls of active or inactive are those of the source. The calls are words filed in the database; no cut-off is given here.
Columns and labels:
CWR22R [1] = test: Antitumor activity against human 22Rv1 cells xenografted in NMRI mouse assessed as inhibition of tumor growth by measuring T/C value at 15 mg/kg, iv administered on day 7 and 14 and measured on day 14; assay type: functional
In short: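 Male NMRI nu/nu mice, delivered at 4–6 weeks and quarantined at least 1 week, were implanted in the hind flank with cultured 22Rv1 cells. Mice were randomised at 80–200 mm³ tumour volume. Dosing was 15 mg/kg i.v. in 0.9% saline, given as three weekly treatments; controls received vehicle. Caliper tumour volumes were taken twice weekly, with T/C from group median relative tumour volumes, doubling/quadrupling times and body weight recorded.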

[2] = Toxicity in NMRI mouse xenografted with human 22Rv1 cells assessed as survival rate at 15 mg/kg, ip administered on day 7 and 14 and measured on day 49; assay type: organism-based; settings: in vivo
CWR22R [3] = test: Antitumor activity against human 22Rv1 cells xenografted in NMRI mouse assessed as reduction of tumor volume at […] administered on day 7 and 14 and measured on day 10; assay type: functional, organism-based
CWR22R [4] = test: Antitumor activity against human 22Rv1 cells xenografted in NMRI mouse assessed as tumor volume doubling time at […] administered on day 7 and 14 (reference value: 2.7 day); assay type: functional
CWR22R [5] = test: Antitumor activity against human 22Rv1 cells xenografted in NMRI mouse assessed as tumor volume quadrupling time at […] administered on day 7 and 14 (reference value: 6.2 day); assay type: functional
CWR22R [6] = test: Antitumor activity against human 22Rv1 cells xenografted in NMRI mouse assessed as reduction of tumor volume at […] administered on day 7 and 14 and measured on day 20; assay type: functional, organism-based
[7] = Toxicity in NMRI mouse xenografted with human 22Rv1 cells assessed as body weight loss at 15 mg/kg, ip administered on day 7 and 14 and measured on day 49; assay type: organism-based; settings: in vivo
VCaP [8] = test: Antiproliferative activity against human VCaP cells assessed as T/C value at 1 x 10^-1 uM incubated for 96 hrs by propidium iodide based 2D monolayer assay; assay type: functional
In short: (§1)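 Cells were kept in RPMI 1640 with 25 mM HEPES, 10% FCS and gentamicin at 37 °C under 5% CO2, and plated at 4,000-20,000 cells/well. After 24 h recovery, compound in medium or medium alone (control wells) was added at 10 half-log concentrations from 0.0032 to 100 µM, in triplicate, with at most 0.3% DMSO. After 96 h, wells were PBS-washed, stained with 7 µg/ml PI and 0.1% Triton X-100, and fluorescence read at 530/620 nm. IC50 came from a 4-parameter fit, geometric mean.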

VCaP [9] = test: Antiproliferative activity against human VCaP cells assessed as T/C value at 3.2 uM incubated for 96 hrs by propidium iodide based 2D monolayer assay; assay type: functional; in short: as §1
CWR22R [10] = test: Antiproliferative activity against human 22Rv1 cells assessed as T/C value at 3.2 x 10^1 uM incubated for 96 hrs by propidium iodide based 2D monolayer assay; assay type: functional; in short: as §1
CWR22R [11] = test: Antiproliferative activity against human 22Rv1 cells assessed as T/C value at 3.2 x 10^-2 uM incubated for 96 hrs by propidium iodide based 2D monolayer assay; assay type: functional; in short: as §1
DU-145 [12] = test: Antiproliferative activity against human DU145 cells assessed as reduction in cell growth incubated for 96 hrs by propidium iodide based 2D monolayer assay; assay type: functional
In short: (§2)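 After 24 h recovery, compound in medium or medium alone (control wells) was added at 10 half-log concentrations from 0.0032 to 100 µM, in triplicate, with at most 0.3% DMSO. After 96 h, wells were PBS-washed, stained with 7 µg/ml PI and 0.1% Triton X-100, and fluorescence read at 530/620 nm. IC50 came from a 4-parameter fit, geometric mean.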

LNCaP [13] = test: Antiproliferative activity against human LNCAP cells assessed as T/C value at 3.2 x 10^-3 uM incubated for 96 hrs by propidium iodide based 2D monolayer assay; assay type: functional; in short: as §1
DU-145 [14] = test: Antiproliferative activity against human DU145 cells assessed as T/C value at 3.2 x 10^1 uM incubated for 96 hrs by propidium iodide based 2D monolayer assay; assay type: functional; in short: as §1
LNCaP [15] = test: Antiproliferative activity against human LNCAP cells assessed as T/C value at 3.2 x 10^-2 uM incubated for 96 hrs by propidium iodide based 2D monolayer assay; assay type: functional; in short: as §1
VCaP [16] = test: Antiproliferative activity against human VCaP cells assessed as T/C value at 1 x 10^1 uM incubated for 96 hrs by propidium iodide based 2D monolayer assay; assay type: functional; in short: as §1
LNCaP [17] = test: Antiproliferative activity against human LNCAP cells assessed as T/C value at 1 uM incubated for 96 hrs by propidium iodide based 2D monolayer assay; assay type: functional; in short: as §1
LNCaP [18] = test: Antiproliferative activity against human LNCAP cells assessed as T/C value at 3.2 uM incubated for 96 hrs by propidium iodide based 2D monolayer assay; assay type: functional; in short: as §1
LNCaP [19] = test: Antiproliferative activity against human LNCAP cells assessed as T/C value at 1 x 10^-1 uM incubated for 96 hrs by propidium iodide based 2D monolayer assay; assay type: functional; in short: as §1
DU-145 [20] = test: Antiproliferative activity against human DU145 cells assessed as T/C value at 1 x 10^2 uM incubated for 96 hrs by propidium iodide based 2D monolayer assay; assay type: functional; in short: as §1
LNCaP [21] = test: Antiproliferative activity against human LNCAP cells assessed as T/C value at 1 x 10^1 uM incubated for 96 hrs by propidium iodide based 2D monolayer assay; assay type: functional; in short: as §1
VCaP [22] = test: Antiproliferative activity against human VCaP cells assessed as T/C value at 3.2 x 10^-3 uM incubated for 96 hrs by propidium iodide based 2D monolayer assay; assay type: functional
In short: (§3)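 VCaP cells in RPMI 1640 with 10% FCS at 37 °C, 5% CO2, seeded 4,000–20,000 cells/well and left 24 h before dosing. Compounds from DMSO stocks were diluted in half-log steps in medium, 10 concentrations 0.0032–100 μM, triplicate wells, max 0.3% DMSO. After 96 h, cells were washed, stained with 7 μg/ml propidium iodide plus 0.1% Triton X-100 for 1–2 h at room temperature, and fluorescence read at ex 530/em 620 nm.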

CWR22R [23] = test: Antiproliferative activity against human 22Rv1 cells assessed as T/C value at 1 x 10^-2 uM incubated for 96 hrs by propidium iodide based 2D monolayer assay; assay type: functional; in short: as §1
LNCaP [24] = test: Antiproliferative activity against human LNCAP cells assessed as T/C value at 1 x 10^-2 uM incubated for 96 hrs by propidium iodide based 2D monolayer assay; assay type: functional; in short: as §1
VCaP [25] = test: Antiproliferative activity against human VCaP cells assessed as T/C value at 3.2 x 10^-2 uM incubated for 96 hrs by propidium iodide based 2D monolayer assay; assay type: functional; in short: as §3
VCaP [26] = test: Antiproliferative activity against human VCaP cells assessed as T/C value at 3.2 x 10^1 uM incubated for 96 hrs by propidium iodide based 2D monolayer assay; assay type: functional; in short: as §3
CWR22R [27] = test: Antiproliferative activity against human 22Rv1 cells assessed as T/C value at 1 x 10^2 uM incubated for 96 hrs by propidium iodide based 2D monolayer assay; assay type: functional; in short: as §1
VCaP [28] = test: Antiproliferative activity against human VCaP cells assessed as T/C value at 3.2 x 10^-1 uM incubated for 96 hrs by propidium iodide based 2D monolayer assay; assay type: functional; in short: as §3
VCaP [29] = test: Antiproliferative activity against human VCaP cells assessed as T/C value at 1 x 10^-2 uM incubated for 96 hrs by propidium iodide based 2D monolayer assay; assay type: functional; in short: as §1
LNCaP [30] = test: Antiproliferative activity against human LNCAP cells assessed as T/C value at 3.2 x 10^1 uM incubated for 96 hrs by propidium iodide based 2D monolayer assay; assay type: functional; in short: as §1
CWR22R [31] = test: Antiproliferative activity against human 22Rv1 cells assessed as T/C value at 1 uM incubated for 96 hrs by propidium iodide based 2D monolayer assay; assay type: functional; in short: as §1
LNCaP [32] = test: Antiproliferative activity against human LNCAP cells assessed as T/C value at 1 x 10^2 uM incubated for 96 hrs by propidium iodide based 2D monolayer assay; assay type: functional; in short: as §1
CWR22R [33] = test: Antiproliferative activity against human 22Rv1 cells assessed as T/C value at 3.2 x 10^-3 uM incubated for 96 hrs by propidium iodide based 2D monolayer assay; assay type: functional; in short: as §1
VCaP [34] = test: Antiproliferative activity against human VCaP cells assessed as T/C value at 1 x 10^2 uM incubated for 96 hrs by propidium iodide based 2D monolayer assay; assay type: functional; in short: as §1
LNCaP [35] = test: Antiproliferative activity against human LNCAP cells assessed as reduction in cell growth incubated for 96 hrs by propidium iodide based 2D monolayer assay; assay type: functional; in short: as §2
DU-145 [36] = test: Antiproliferative activity against human DU145 cells assessed as T/C value at 3.2 uM incubated for 96 hrs by propidium iodide based 2D monolayer assay; assay type: functional; in short: as §1
CWR22R [37] = test: Antiproliferative activity against human 22Rv1 cells assessed as reduction in cell growth incubated for 96 hrs by propidium iodide based 2D monolayer assay; assay type: functional; in short: as §2
LNCaP [38] = test: Antiproliferative activity against human LNCAP cells assessed as T/C value at 3.2 x 10^-1 uM incubated for 96 hrs by propidium iodide based 2D monolayer assay; assay type: functional; in short: as §1
VCaP [39] = test: Antiproliferative activity against human VCaP cells assessed as T/C value at 1 uM incubated for 96 hrs by propidium iodide based 2D monolayer assay; assay type: functional; in short: as §1
CWR22R [40] = test: Antiproliferative activity against human 22Rv1 cells assessed as T/C value at 1 x 10^-1 uM incubated for 96 hrs by propidium iodide based 2D monolayer assay; assay type: functional; in short: as §1
CWR22R [41] = test: Antiproliferative activity against human 22Rv1 cells assessed as T/C value at 3.2 x 10^-1 uM incubated for 96 hrs by propidium iodide based 2D monolayer assay; assay type: functional; in short: as §1
CWR22R [42] = test: Antiproliferative activity against human 22Rv1 cells assessed as T/C value at 3.2 uM incubated for 96 hrs by propidium iodide based 2D monolayer assay; assay type: functional; in short: as §1
VCaP [43] = test: Antiproliferative activity against human VCaP cells assessed as reduction in cell growth incubated for 96 hrs by propidium iodide based 2D monolayer assay; assay type: functional; in short: as §3

CC(=O)O[C@@]12CO[C@@H]1C[C@H](O)[C@@]1(C)C(=O)[C@H](O)C3=C(C)[C@@H](OC(=O)[C@H](O)[C@@H](NC(=O)OC(C)(C)C)c4ccccc4)C[C@@](O)([C@@H](OC(=O)c4ccccc4)[C@H]21)C3(C)C [DOCETAXEL ANHYDROUS]
T/C (CWR22R [1]): 22.4%
survival at 49 day [2]: 100%
Activity (CWR22R [3]): Active
Time (CWR22R [4]): 6.3 days
Time (CWR22R [5]): 43.2 days
Activity (CWR22R [6]): Active
Activity [7]: 19.8%

CNC(=O)c1ccc(N2C(=S)N(c3ccc(C#N)c(C(F)(F)F)c3)C(=O)C2(C)C)cc1F [ENZALUTAMIDE]
T/C (VCaP [8]): 101%
T/C (VCaP [9]): 85%
T/C (CWR22R [10]): 57%
T/C (CWR22R [11]): 99%
Activity (DU-145 [12]): Dose-dependent effect
IC50 (DU-145 [12]; DU-145, 96 h): 32.3 µM
IC70 (DU-145 [12]; DU-145, 96 h): 71.1 µM
T/C (LNCaP [13]): 101%
T/C (DU-145 [14]): 84%
T/C (LNCaP [15]): 100%
T/C (VCaP [16]): 85%
T/C (LNCaP [17]): 65%
T/C (LNCaP [18]): 69%
T/C (LNCaP [19]): 89%
T/C (DU-145 [20]): 19%
T/C (LNCaP [21]): 57%
T/C (VCaP [22]): 106%
T/C (CWR22R [23]): 98%
T/C (LNCaP [24]): 92%
T/C (VCaP [25]): 104%
T/C (VCaP [26]): 85%
T/C (CWR22R [27]): 13%
T/C (VCaP [28]): 88%
T/C (VCaP [29]): 106%
T/C (LNCaP [30]): 28%
T/C (CWR22R [31]): 93%
T/C (LNCaP [32]): 6%
T/C (CWR22R [33]): 96%
T/C (VCaP [34]): 44%
Activity (LNCaP [35]): Dose-dependent effect
IC70 (LNCaP [35]): 31.7 µM
T/C (DU-145 [36]): 120%
Activity (CWR22R [37]): Dose-dependent effect
IC70 (CWR22R [37]; 22Rv1, 96 h): 36.5 µM
T/C (LNCaP [38]): 77%
T/C (VCaP [39]): 85%
T/C (CWR22R [40]): 93%
T/C (CWR22R [41]): 96%
T/C (CWR22R [42]): 88%
Activity (VCaP [43]): Dose-dependent effect
IC50 (VCaP [43]): 53 µM
IC70 (VCaP [43]): > 100 µM

Source: ChEMBL document CHEMBL4364301 (Eur J Med Chem, 2019)
